ChEMBL document CHEMBL4041512, “Rational design of nitrofuran derivatives: Synthesis and valuation as inhibitors of Trypanosoma cruzi trypanothione reductase” (Eur J Med Chem, 2017)
The source made the active and inactive calls. No cut-off for these calls is given here.

Key:
HeLa = test: Cytotoxicity against human HeLa cells measured after 24 hrs by crystal violet staining based assay; format: cell-based
How it was run: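 HeLa cells seeded at 2.5 x 10⁴ cells/well in DMEM with 2% FBS, 24 h at 37°C, 5% CO₂. Medium replaced with compound, eight serial dilutions in duplicate, 24 h at 37°C. Cells fixed and stained with 0.75% crystal violet in 40% methanol for 10 min. Dye dissolved in 20% acetic acid and read at 540 nm, triplicate means. Untreated cells are the negative control.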

Trypanosoma cruzi [1] = test: Anti-parasitic activity against Trypanosoma cruzi Dm28c epimastigotes in logarithmic phase measured after 24 to 48 hrs by resazurin assay; format: functional
How it was run: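 Log-phase Dm28c epimastigotes at 1x10⁶ cells/ml in PBS plus 2% (w/v) glucose. Derivatives added at 0.1-100 µM final. Incubation 24-48 h, then viability read by resazurin. DMSO-only wells serve as negative control. Resazurin is also run with compound but no parasites. IC50 is the mean of at least three independent experiments, reproducible within ±10%.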

Trypanothione reductase = Trypanothione reductase (Trypanosoma cruzi, UniProt P28593); test: Uncompetitive inhibition of Trypanosoma cruzi trypanothione reductase using […] as substrate at pH 7.5 in presence of NADPH by photometric method
How it was run: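 Reactions started with NADPH; compound-free reactions serve as control. Initial rates were plotted against TS₂ concentration and Ki was taken as the mean of at least three independent data sets, within ±10%.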

[2] = target: Trypanothione reductase (Trypanosoma cruzi) (UniProt P28593); test: Inhibition of Trypanosoma cruzi trypanothione reductase at 100 uM using […] as substrate at pH 7.5 in presence of NADPH by photometric method; settings: TDE = time-dependent effect
[3] = Selectivity index, ratio of EC50 for cytotoxicity against human HeLa cells to IC50 for anti-parasitic activity against Trypanosoma cruzi Dm28c epimastigotes; format: toxicity, cell-based; settings: read-out: Selectivity Index
How it was run: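 HeLa crystal violet EC50 (24 h) divided by epimastigote IC50 (resazurin, 48 h growth).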

Trypanosoma cruzi [4] = test: Potency index, ratio of nifurtimox IC50 to test compound IC50 for Trypanosoma cruzi Dm28c epimastigotes in logarithmic phase; format: functional
Trypanosoma cruzi [5] = test: Anti-parasitic activity against Trypanosoma cruzi Dm28c epimastigotes in logarithmic phase assessed as morphological changes at 30 uM measured after 48 hrs by resazurin assay; format: functional

Sequence of Trypanothione reductase (P28593 whole entry): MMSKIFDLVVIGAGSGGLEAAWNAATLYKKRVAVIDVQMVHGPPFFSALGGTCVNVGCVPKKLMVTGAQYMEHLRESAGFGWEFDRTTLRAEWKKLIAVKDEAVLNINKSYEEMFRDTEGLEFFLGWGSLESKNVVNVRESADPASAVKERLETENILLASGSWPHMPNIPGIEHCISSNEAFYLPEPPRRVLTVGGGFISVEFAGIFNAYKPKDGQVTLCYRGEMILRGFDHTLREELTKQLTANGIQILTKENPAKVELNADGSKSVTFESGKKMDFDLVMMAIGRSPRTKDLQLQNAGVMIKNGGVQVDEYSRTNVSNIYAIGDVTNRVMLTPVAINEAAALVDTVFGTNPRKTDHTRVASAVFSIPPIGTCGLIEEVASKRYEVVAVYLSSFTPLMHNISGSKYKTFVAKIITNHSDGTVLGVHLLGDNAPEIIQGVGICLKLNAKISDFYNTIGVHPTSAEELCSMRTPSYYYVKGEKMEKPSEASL
Sequence of Trypanothione reductase (Trypanosoma cruzi) (P28593 whole entry, looked up): as the sequence (P28593 whole entry) above

Row | SMILES | EC50 (HeLa) | IC50 (Trypanosoma cruzi [1]) | Ki (Trypanothione reductase) | inhibition [2] | selectivity ratio [3] | Ratio IC50 (Trypanosoma cruzi [4]) | Activity (Trypanosoma cruzi [5])
1 | CN(C)CCCNC(=O)c1ccc([N+](=O)[O-])o1 | 74 µM | 19 µM | 118 µM | Tde | 3.9 |  | 
2 | CCC(C)NC(=O)c1ccc([N+](=O)[O-])o1 (configuration not stated) | 165 µM | 23 µM | 1180 µM |  | 7.2 |  | 
3 | CC(C)NC(=O)c1ccc([N+](=O)[O-])o1 | 211 µM | 18 µM | 414 µM |  | 11.7 |  | 
4 | CCCN(CCC)C(=O)c1ccc([N+](=O)[O-])o1 |  | 19.6 µM | 183 µM |  |  |  | 
5 | CCCCNC(=O)c1ccc([N+](=O)[O-])o1 | 152 µM | 26 µM | 315 µM |  | 5.8 |  | 
6 | CCN(CC)CCCNC(=O)c1ccc([N+](=O)[O-])o1 | 100 µM | 25 µM | 128 µM |  | 4 |  | 
7 | O=C(c1ccc([N+](=O)[O-])o1)N(Cc1ccccc1)Cc1ccccc1 | 78 µM | 1.1 µM | 68 µM | Tde | 70.1 | 4 | 
8 | CC(C)(C)NC(=O)c1ccc([N+](=O)[O-])o1 |  | 35 µM | 313 µM |  |  |  | 
9 | CCCNC(=O)c1ccc([N+](=O)[O-])o1 | 150 µM | 17 µM | 336 µM |  | 8.8 |  | 
10 | CN(C)CCNC(=O)c1ccc([N+](=O)[O-])o1 |  | 36 µM | 136 µM |  |  |  | 
11 | O=C(c1ccc([N+](=O)[O-])o1)N1CCCC1 |  | 64 µM | 187 µM |  |  |  | 
12 | O=C(NCc1ccccc1)c1ccc([N+](=O)[O-])o1 | 123 µM | 15 µM | 61 µM | Tde | 8.2 |  | 
13 | O=C(c1ccc([N+](=O)[O-])o1)N1CCCCC1 |  | 103 µM | 282 µM |  |  |  | 
14 | CC1CS(=O)(=O)CCN1/N=C/c1ccc([N+](=O)[O-])o1 (configuration not stated) [NIFURTIMOX] | 272 µM | 4 µM | 245 µM |  | 68 |  | 
15 | O=C(O)c1ccc([N+](=O)[O-])o1 |  |  |  | Tde |  |  | inactive
